# Laboratory results reported in ChEMBL document CHEMBL1275433 (Antimicrob Agents Chemother, 2008).
# Activity calls are given as the source filed them. No cut-off for these calls is given here.
# Experiments:
# [1] = Inhibition of Mycobacterium tuberculosis DNA gyrase GyrB/GyrA A83S mutant
# Method in brief: (§1)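 Enzyme unit: protein needed for 50% supercoiling of 0.4 μg relaxed pBR322 DNA in 1 h at 37°C. Wild-type and mutant enzymes assayed in parallel on the same day under identical conditions. Repeated two to four times; representative values reported.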
# [2] = Inhibition of Mycobacterium tuberculosis DNA gyrase GyrB/GyrA A83S, S84A and I85V mutant; method in brief: as §1
# [3] = Inhibition of Mycobacterium tuberculosis DNA gyrase GyrB/GyrA A83S, S84A, I85V, F96W and P101M mutant; method in brief: as §1
# [4] = Inhibition of Mycobacterium tuberculosis DNA gyrase GyrB/GyrA M74I mutant; method in brief: as §1
# [5] = Inhibition of Mycobacterium tuberculosis DNA gyrase GyrB/GyrA M74I and A83S mutant; method in brief: as §1
# [6] = Inhibition of Mycobacterium tuberculosis DNA gyrase GyrB/GyrA S69V, A71G, E72D, T73V, M74I, N76K, A83S, S84A, I85V, F96W and P101M mutant; method in brief: as §1
# [7] = Inhibition of Mycobacterium tuberculosis DNA gyrase GyrA/GyrB R447K mutant gene; method in brief: as §1
# [8] = Inhibition of Mycobacterium tuberculosis DNA gyrase GyrA A83S mutant/GyrB R447K mutant gene; method in brief: as §1
# [9] = Inhibition of Mycobacterium tuberculosis DNA gyrase GyrA M74I and A83S mutant/GyrB R447K mutant gene; method in brief: as §1
# [10] = Inhibition of Mycobacterium tuberculosis DNA gyrase GyrA/GyrB N464S mutant gene; method in brief: as §1
# [11] = test system: Mycobacterium tuberculosis
# [12] = test system: Mycobacterium tuberculosis; remark: listed apart in the source
# [13] = test system: Mycobacterium tuberculosis; remark: listed apart in the source
# [14] = test system: Mycobacterium tuberculosis; remark: listed apart in the source
# [15] = test system: Mycobacterium tuberculosis; remark: listed apart in the source
# [16] = test system: Mycobacterium tuberculosis; remark: listed apart in the source
# [17] = test system: Mycobacterium tuberculosis; remark: listed apart in the source
# [18] = test system: Mycobacterium tuberculosis; remark: listed apart in the source
# [19] = test system: Mycobacterium tuberculosis; remark: listed apart in the source
# [20] = test system: Mycobacterium tuberculosis; remark: listed apart in the source
# [21] = test system: Mycobacterium tuberculosis; assay: Antimicrobial activity against Mycobacterium tuberculosis harboring DNA gyrase GyrA QRDR; format: functional, organism-based
# [22] = test system: Mycobacterium tuberculosis; assay: Antimicrobial activity against Mycobacterium tuberculosis harboring DNA gyrase GyrB QRDR; format: functional, organism-based
SMILES,IC50 [1] [µM],IC50 [2] [µM],IC50 [3] [µM],IC50 [4] [µM],IC50 [5] [µM],IC50 [6],IC50 [7] [µM],IC50 [8] [µM],IC50 [9] [µM],IC50 [10] [µM],CC25 [11] [µM],CC25 [12] [µM],CC25 [13] [µM],CC25 [15] [µM],CC25 [16] [µM],CC25 [17],CC25 [18] [µM],CC25 [19],CC25 [20],also measured
CCn1cc(C(=O)O)c(=O)c2cc(F)c(N3CCNCC3)nc21 [ENOXACIN],16,11,16,> 160,9,Not Active,23,19,16,–,–,–,–,–,–,–,–,–,–,–
COc1c(N2C[C@@H]3CCCN[C@@H]3C2)c(F)cc2c(=O)c(C(=O)O)cn(C3CC3)c12 [MOXIFLOXACIN],–,–,–,–,1,Not Active,1,–,2,7,0.5,1,1,0.5,0.5,inactive,3.5,inactive,inactive,CC25 [14]: 2.5 µM
CCn1cc(C(=O)O)c(=O)c2ccc(C)nc21 [NALIDIXIC ACID],950,2800,1080,3450,850,Not Active,1080,850,520,4100,–,–,–,–,–,–,–,–,–,–
CC1COc2c(N3CCN(C)CC3)c(F)cc3c(=O)c(C(=O)O)cn1c23 (configuration not stated) [OFLOXACIN],7,8,7,25,3,Not Active,7,4,11,20,1.5,3,3,1.5,0.5,inactive,14,inactive,inactive,IC50 [21]: 10 µg/mL; MIC50 [21]: 1 µg/mL; IC50 [22]: 10 µg/mL; MIC50 [22]: 1 µg/mL
